Here are results for 18 molecules from ChEMBL document CHEMBL3108700, “Designing anti-inflammatory drugs from parasitic worms: a synthetic small molecule analogue of the Acanthocheilonema viteae product ES-62 prevents development of collagen-induced arthritis” (J Med Chem, 2013).

The source made the active and inactive calls. How the calls were made is not given here.

The target in assay [1] is T1, Toll-like receptor 4 (Mus musculus) (UniProt Q9QUK6).
T1 sequence (whole entry): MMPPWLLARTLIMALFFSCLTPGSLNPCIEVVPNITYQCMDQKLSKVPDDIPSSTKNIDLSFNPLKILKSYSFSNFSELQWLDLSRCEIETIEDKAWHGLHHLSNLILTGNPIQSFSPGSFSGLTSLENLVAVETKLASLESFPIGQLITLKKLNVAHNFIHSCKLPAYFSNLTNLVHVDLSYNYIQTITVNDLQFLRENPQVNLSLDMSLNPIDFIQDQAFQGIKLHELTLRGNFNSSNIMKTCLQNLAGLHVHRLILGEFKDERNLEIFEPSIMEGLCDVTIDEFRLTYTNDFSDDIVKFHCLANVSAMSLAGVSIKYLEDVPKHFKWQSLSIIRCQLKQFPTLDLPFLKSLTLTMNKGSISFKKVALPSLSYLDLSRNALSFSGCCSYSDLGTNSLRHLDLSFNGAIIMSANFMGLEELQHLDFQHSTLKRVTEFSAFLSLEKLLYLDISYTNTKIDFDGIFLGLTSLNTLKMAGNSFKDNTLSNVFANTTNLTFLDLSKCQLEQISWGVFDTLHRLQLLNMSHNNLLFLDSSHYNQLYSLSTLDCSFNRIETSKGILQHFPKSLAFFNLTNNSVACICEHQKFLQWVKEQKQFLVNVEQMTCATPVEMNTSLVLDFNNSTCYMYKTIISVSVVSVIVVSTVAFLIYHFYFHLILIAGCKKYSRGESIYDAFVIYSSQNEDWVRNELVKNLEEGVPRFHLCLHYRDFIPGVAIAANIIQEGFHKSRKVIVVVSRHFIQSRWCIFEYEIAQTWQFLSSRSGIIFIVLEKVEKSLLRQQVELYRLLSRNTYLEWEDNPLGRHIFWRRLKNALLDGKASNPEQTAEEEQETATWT
As to the kind of experiment: Inhibition of TLR4 in BALB/c mouse BMDM assessed as downregulation of LPS-stimulated IL-6 level at 5 ug/ml preincubated for 18 hrs followed by LPS challenge measured after 24 hrs by ELISA relative to control. The essentials: (§1)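 BALB/c male bone marrow macrophages were differentiated 7 days with L929 supernatant (≥99% CD11b+/F4/80+). Cells were plated at 2 × 10^5/well in triplicate, rested overnight, and given compounds at 5 μg/mL for 18 h. They were then stimulated with 100 ng/mL S. minnesota LPS, 10 ng/mL Pam3CSK4 (BLP) or 0.01 μM CpG for 24 h. Supernatant IL-12p40 and IL-6 were measured by ELISA (sensitivity 16 pg/mL).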

Assay [2] has as its target T2, Toll-like receptor 9 (Mus musculus) (UniProt Q9EQU3).
T2 sequence (whole entry): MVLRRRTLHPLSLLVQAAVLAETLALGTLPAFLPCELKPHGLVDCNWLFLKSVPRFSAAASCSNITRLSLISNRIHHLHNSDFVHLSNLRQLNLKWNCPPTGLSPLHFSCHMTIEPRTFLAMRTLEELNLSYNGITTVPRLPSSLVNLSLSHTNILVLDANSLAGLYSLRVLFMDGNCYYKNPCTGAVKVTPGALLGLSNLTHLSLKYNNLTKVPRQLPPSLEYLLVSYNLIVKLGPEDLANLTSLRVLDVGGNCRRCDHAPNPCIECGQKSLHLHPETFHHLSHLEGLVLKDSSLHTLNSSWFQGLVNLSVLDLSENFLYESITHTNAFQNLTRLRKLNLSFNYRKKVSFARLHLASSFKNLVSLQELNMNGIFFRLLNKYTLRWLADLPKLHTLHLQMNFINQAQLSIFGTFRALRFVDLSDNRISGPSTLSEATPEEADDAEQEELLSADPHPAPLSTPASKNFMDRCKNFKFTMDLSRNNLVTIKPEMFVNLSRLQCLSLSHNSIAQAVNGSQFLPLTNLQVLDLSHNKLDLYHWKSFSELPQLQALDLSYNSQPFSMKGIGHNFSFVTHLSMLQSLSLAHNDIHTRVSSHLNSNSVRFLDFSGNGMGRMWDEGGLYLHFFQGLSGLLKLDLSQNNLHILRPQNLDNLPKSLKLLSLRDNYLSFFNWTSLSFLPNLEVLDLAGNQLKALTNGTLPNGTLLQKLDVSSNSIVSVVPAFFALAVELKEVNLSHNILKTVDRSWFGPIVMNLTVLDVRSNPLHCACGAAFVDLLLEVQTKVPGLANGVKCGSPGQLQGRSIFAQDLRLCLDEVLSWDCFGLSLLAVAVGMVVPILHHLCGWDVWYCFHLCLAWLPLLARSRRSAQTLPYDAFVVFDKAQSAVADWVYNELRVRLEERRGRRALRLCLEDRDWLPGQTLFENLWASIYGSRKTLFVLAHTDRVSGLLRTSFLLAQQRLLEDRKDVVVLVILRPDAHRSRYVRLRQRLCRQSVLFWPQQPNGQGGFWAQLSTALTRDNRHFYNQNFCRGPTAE
Put plainly: Inhibition of TLR9 in BALB/c mouse BMDM assessed as downregulation of CpG-stimulated IL-6 level at 5 ug/ml preincubated for 18 hrs followed by CpG challenge measured after 24 hrs by ELISA relative to control. The essentials:
as §1
Background: In an ELISA, binding on a coated surface is turned into a signal by an enzyme label.

For assay [3], the target named is T2, Toll-like receptor 9 (Mus musculus). Put plainly: Inhibition of TLR9 in BALB/c mouse BMDM assessed as downregulation of CpG-stimulated IL-12p40 level at 5 ug/ml preincubated for 18 hrs followed by CpG challenge measured after 24 hrs by ELISA relative to control. The essentials:
as §1

The target in assay [4] is T3, TLR2/TLR6 (Mus musculus) (UniProt Q9QUN7+Q9EPW9). Put plainly: Inhibition of TLR2/6 in BALB/c mouse BMDM assessed as downregulation of BLP-stimulated IL-6 level at 5 ug/ml preincubated for 18 hrs followed by BLP challenge measured after 24 hrs by ELISA relative to control. Type of assay: protein-complex assay. The essentials: as §1
The target of assay [5] is T3, TLR2/TLR6 (Mus musculus). Put plainly: Inhibition of TLR2/6 in BALB/c mouse BMDM assessed as downregulation of BLP-stimulated IL-12p40 level at 5 ug/ml preincubated for 18 hrs followed by BLP challenge measured after 24 hrs by ELISA relative to control. Type of assay: protein-complex assay. The essentials: as §1
Assay [6] concerns the target T1, Toll-like receptor 4 (Mus musculus). As to the kind of experiment: Inhibition of TLR4 in BALB/c mouse BMDM assessed as downregulation of LPS-stimulated IL-12p40 level at 5 ug/ml preincubated for 18 hrs followed by LPS challenge measured after 24 hrs by ELISA relative to control. The essentials:
as §1

With `O=S(=O)(CCCN1CCOCC1)Cc1ccc(Br)cc1`, the inhibition result (in assay [1]; in assay [2]; in assay [3]; on TLR2/TLR6 (Mus musculus) [5]; in assay [6]) was “inactive” each time. Besides, the inhibition result on TLR2/TLR6 (Mus musculus) [4] is “Active”.
In the case of `Cc1ccc(CS(=O)(=O)CCN(C)C)cc1`, the inhibition result in assay [1] and in assay [6] was “Active” throughout. The inhibition result (in assay [2]; in assay [3]; on TLR2/TLR6 (Mus musculus) [4]; on TLR2/TLR6 (Mus musculus) [5]) was “inactive” in each case.
In the case of `O=S(=O)(Cc1ccc(Br)cc1)NCCN1CCCC1`, the inhibition result (in assay [1]; in assay [2]; in assay [3]; at TLR2/TLR6 (Mus musculus) [4]; on TLR2/TLR6 (Mus musculus) [5]; in assay [6]) was “inactive” in each case.
Regarding `CN(C)CCNS(=O)(=O)Cc1ccc(F)cc1`, the inhibition entry (in assay [1]; in assay [2]; in assay [3]; at TLR2/TLR6 (Mus musculus) [4]; on TLR2/TLR6 (Mus musculus) [5]; in assay [6]) was “inactive” each time.
Turning to `CN(C)CCS(=O)(=O)Cc1ccc(F)cc1`, the inhibition entry in assay [1], in assay [2], in assay [3] and in assay [6] was “inactive” each time. Also, the inhibition result at TLR2/TLR6 (Mus musculus) [4] and at TLR2/TLR6 (Mus musculus) [5] was “Active” throughout.
In the case of `CN(C)CCN(C)CCS(=O)(=O)c1ccccc1`, the inhibition result (in assay [1]; in assay [2]; in assay [3]; at TLR2/TLR6 (Mus musculus) [4]; on TLR2/TLR6 (Mus musculus) [5]; in assay [6]) was “inactive” throughout.
Regarding `O=S(=O)(CCN1CCSCC1)c1ccccc1`, the inhibition entry in assay [1] and in assay [6] was “Active” in each case. Moreover, the inhibition result (in assay [2]; in assay [3]; on TLR2/TLR6 (Mus musculus) [4]; at TLR2/TLR6 (Mus musculus) [5]) was “inactive” each time.
As for `CN(C)CCNS(=O)(=O)Cc1ccc2ccccc2c1`, the inhibition entry (in assay [1]; in assay [2]; in assay [3]; at TLR2/TLR6 (Mus musculus) [4]; on TLR2/TLR6 (Mus musculus) [5]; in assay [6]) was “inactive” each time.
With `CN(C)CCCS(=O)(=O)Cc1ccc(Br)cc1`, the inhibition entry in assay [1] is “Active”. In addition, the inhibition result (in assay [2]; in assay [3]; on TLR2/TLR6 (Mus musculus) [4]; at TLR2/TLR6 (Mus musculus) [5]; in assay [6]) was “inactive” throughout.
As for `Cc1ccc(CS(=O)(=O)NCCN2CCOCC2)cc1`, the inhibition result (in assay [1]; in assay [2]; in assay [3]; on TLR2/TLR6 (Mus musculus) [4]; at TLR2/TLR6 (Mus musculus) [5]; in assay [6]) was “inactive” throughout.
Turning to `CC[C@H](C)NCCS(=O)(=O)Cc1cccc(F)c1`, the inhibition result (in assay [1]; in assay [2]; in assay [3]; on TLR2/TLR6 (Mus musculus) [4]; on TLR2/TLR6 (Mus musculus) [5]; in assay [6]) was “inactive” each time.
In the case of `O=S(=O)(CCCN1CCCC1)Cc1ccc(Br)cc1`, the inhibition entry (in assay [1]; in assay [2]; in assay [3]; at TLR2/TLR6 (Mus musculus) [4]; on TLR2/TLR6 (Mus musculus) [5]; in assay [6]) was “inactive” throughout.
On to `CN(C)CCNC(=O)Cc1ccccc1`, for which the inhibition result (in assay [1]; in assay [3]; on TLR2/TLR6 (Mus musculus) [4]; at TLR2/TLR6 (Mus musculus) [5]) was “inactive” each time. In addition, the inhibition result in assay [2] and in assay [6] was “Active” throughout.
`Cc1ccc(CS(=O)(=O)NCCN2CCCC2)cc1`: the inhibition result (in assay [1]; in assay [2]; in assay [3]; on TLR2/TLR6 (Mus musculus) [4]; at TLR2/TLR6 (Mus musculus) [5]; in assay [6]) was “inactive” in each case.
Regarding `COc1cccc(C(=O)NCCN2CCOCC2)c1`, the inhibition result (in assay [1]; in assay [3]; at TLR2/TLR6 (Mus musculus) [4]) was “inactive” in each case. Further, the inhibition result (in assay [2]; at TLR2/TLR6 (Mus musculus) [5]; in assay [6]) was “Active” in each case.
For `O=S(=O)(Cc1ccc2ccccc2c1)NCCN1CCOCC1`, the inhibition result (in assay [1]; in assay [2]; in assay [3]; at TLR2/TLR6 (Mus musculus) [5]) was “Active” in each case. Moreover, the inhibition result (at TLR2/TLR6 (Mus musculus) [4]; in assay [6]) was “inactive” throughout.
As for `CN(C)CCN(C)CCS(=O)(=O)Cc1ccc(F)cc1`, the inhibition entry (in assay [1]; in assay [2]; in assay [3]; on TLR2/TLR6 (Mus musculus) [4]; in assay [6]) was “inactive” throughout. Further, at TLR2/TLR6 (Mus musculus) [5], the inhibition entry is “Active”.
Consider `O=S(=O)(CCN1CCCC1)Nc1ccccc1`, for which the inhibition result (in assay [1]; in assay [2]; at TLR2/TLR6 (Mus musculus) [4]; on TLR2/TLR6 (Mus musculus) [5]) was “inactive” each time. Besides, the inhibition result in assay [3] and in assay [6] was “Active” throughout.
